The record followed here is ChEMBL document CHEMBL1142034, “Inhibitors of HCV NS5B polymerase: synthesis and structure-activity relationships of N-1-heteroalkyl-4-hydroxyquinolon-3-yl-benzothiadiazines” (Bioorg Med Chem Lett, 2005).

Experiment [1] deals with T1, RNA-directed RNA polymerase (Hepacivirus hominis, UniProt O39930). The experiment in a line: Inhibitory concentration against RNA dependent RNA polymerase Nonstructural protein 5B of genotype 1a Hepatitis C virus. An outline of the steps: (§1)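 A biochemical assay on NS5B polymerase enzyme gave the IC50 values, run separately for genotype 1a and 1b.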
T1 sequence (O39930 whole entry): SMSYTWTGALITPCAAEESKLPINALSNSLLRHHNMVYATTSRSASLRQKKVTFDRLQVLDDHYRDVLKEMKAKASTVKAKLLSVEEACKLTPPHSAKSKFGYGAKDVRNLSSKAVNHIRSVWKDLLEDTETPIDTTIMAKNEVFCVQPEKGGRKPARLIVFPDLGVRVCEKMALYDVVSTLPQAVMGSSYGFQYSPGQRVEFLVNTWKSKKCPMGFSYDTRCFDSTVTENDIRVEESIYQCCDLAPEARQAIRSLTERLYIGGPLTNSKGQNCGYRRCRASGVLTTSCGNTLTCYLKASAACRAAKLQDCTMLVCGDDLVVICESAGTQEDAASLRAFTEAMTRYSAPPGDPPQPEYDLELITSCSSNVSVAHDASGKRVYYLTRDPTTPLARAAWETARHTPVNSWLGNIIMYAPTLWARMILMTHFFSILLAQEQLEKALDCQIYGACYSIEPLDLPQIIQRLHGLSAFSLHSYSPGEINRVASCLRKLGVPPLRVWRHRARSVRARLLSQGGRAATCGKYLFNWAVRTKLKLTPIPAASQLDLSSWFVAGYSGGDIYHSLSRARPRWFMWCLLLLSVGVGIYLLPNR
Experiment [2] addresses T1, RNA-directed RNA polymerase. Briefly: Inhibitory concentration against RNA dependent RNA polymerase Nonstructural protein 5B of genotype 1b Hepatitis C virus. The method in brief:
as §1

Experiment [3] shares this target. Briefly: Effective concentration against RNA dependent RNA polymerase Nonstructural protein 5B of genotype 1b Hepatitis C virus. An outline of the steps:
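Activity measured in an HCV replicon assay, with EC50 values derived from it.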

In general, IC50 refers to the concentration that inhibits the measured activity by half. A low value points to inhibition by little substance. For `O=c1c(C2=Nc3ccccc3S(=O)(=O)N2)c(O)c2ccccc2n1NCC1CCCC1`, the IC50 amounted to 0.747 µM in experiment [1] and 0.15 µM in experiment [2].
By EC50 is commonly meant the concentration giving half of the maximal effect. Read a high EC50 as lower potency in that assay. `CCCCNn1c(=O)c(C2=Nc3ccccc3S(=O)(=O)N2)c(O)c2ccccc21`: the IC50 worked out at 0.951 µM in experiment [1] and 0.161 µM in experiment [2]. For the same molecule, the EC50 in experiment [3] stood at 3.48 µM.
`O=c1c(C2=Nc3ccccc3S(=O)(=O)N2)c(O)c2ccccc2n1NCc1ccoc1`: the concentration for half-maximal inhibition (IC50) in experiment [1] was 1.55 µM; in experiment [2], 0.133 µM.
Regarding `O=c1c(C2=Nc3ccccc3S(=O)(=O)N2)c(O)c2ccccc2n1NCc1cccs1`, the IC50 came out at 2.33 µM in experiment [1] and 0.125 µM in experiment [2].
In the same order, the values of `CCC(CC)Nn1c(=O)c(C2=NS(=O)(=O)c3ccccc3N2)c(O)c2ccccc21` are 2.46 µM and 0.12 µM.
Consider `O=c1c(C2=NS(=O)(=O)c3ccccc3N2)c(O)c2cccnc2n1Cc1ccccc1`, for which, in experiment [2], the IC50 worked out at 0.083 µM.
Consider `CC(Nn1c(=O)c(C2=Nc3ccccc3S(=O)(=O)N2)c(O)c2ccccc21)c1ccccc1` (configuration not stated), for which the results for the IC50 in experiment [1] and in experiment [2] were 16.5 µM and 1.49 µM, respectively.
In the same order, the values of `Cc1cccc(CNn2c(=O)c(C3=NS(=O)(=O)c4ccccc4N3)c(O)c3ccccc32)c1` are 8.21 µM and 0.212 µM.
As for `CCC(CC)n1c(=O)c(C2=NS(=O)(=O)c3ccccc3N2)c(O)c2cccnc21`, the IC50 in experiment [2] was found to be 13.2 µM.
As for `O=c1c(C2=Nc3ccccc3S(=O)(=O)N2)c(O)c2ccccc2n1NCc1ccc(Br)cc1`, the IC50 in experiment [1] was found to be 10.4 µM; in experiment [2] it was 4.69 µM.
For the molecule `O=c1c(C2=Nc3ccccc3S(=O)(=O)N2)c(O)c2ccccc2n1NCc1nccs1`, the values for the IC50 in experiment [1] and in experiment [2] were 35.8 µM and 0.674 µM, respectively.
The molecule `CCC(CC)Cn1c(=O)c(C2=NS(=O)(=O)c3ccccc3N2)c(O)c2cccnc21` came in with an IC50 in experiment [2] of 0.058 µM. This lies in the double-digit nanomolar range.
Consider `CC(C)CNn1c(=O)c(C2=NS(=O)(=O)c3ccccc3N2)c(O)c2ccccc21`, for which the IC50 in experiment [1] turned out to be 0.941 µM; in experiment [2], 0.101 µM. The molecule also registered an EC50 in experiment [3] of 1.35 µM.
Take `Cc1ccsc1CNn1c(=O)c(C2=NS(=O)(=O)c3ccccc3N2)c(O)c2ccccc21`: the IC50 was 15 µM in experiment [1] and 1.19 µM in experiment [2].
For `O=c1c(C2=Nc3ccccc3S(=O)(=O)N2)c(O)c2ccccc2n1NCC1CCCCC1` the same measures were 2.53 µM and 0.15 µM.
For `CC(C)(C)CCNn1c(=O)c(C2=NS(=O)(=O)c3ccccc3N2)c(O)c2ccccc21` the same measures were 0.411 µM and 0.135 µM.
For the molecule `CCCC(Nn1c(=O)c(C2=NS(=O)(=O)c3ccccc3N2)c(O)c2ccccc21)C(C)C` (configuration not stated), the half-maximal inhibitory concentration (IC50) is 6.4 µM in experiment [1] and 1.13 µM in experiment [2].
For `CCCC(CC)Nn1c(=O)c(C2=Nc3ccccc3S(=O)(=O)N2)c(O)c2ccccc21` (configuration not stated) the same measures were 1.89 µM and 0.386 µM.
With `O=c1c(C2=Nc3ccccc3S(=O)(=O)N2)c(O)c2ccccc2n1NCc1ccccc1`, the figures for the IC50 in experiment [1] and in experiment [2] were 5.09 µM and 0.129 µM, respectively. This molecule displayed an EC50 in experiment [3] of 15.7 µM.
For the molecule `CC(C)Nn1c(=O)c(C2=NS(=O)(=O)c3ccccc3N2)c(O)c2ccccc21`, the figures for the IC50 in experiment [1] and in experiment [2] were 6.35 µM and 0.64 µM, respectively.
For `CC(C)CCn1c(=O)c(C2=NS(=O)(=O)c3ccccc3N2)c(O)c2cccnc21`, the IC50 in experiment [2] worked out at 0.069 µM. That is a double-digit nanomolar value.
`Cc1ccccc1CNn1c(=O)c(C2=Nc3ccccc3S(=O)(=O)N2)c(O)c2ccccc21`: the IC50 in experiment [1] is 6.12 µM; in experiment [2], 0.481 µM.
In the case of `O=c1c(C2=NS(=O)(=O)c3ccccc3N2)c(O)c2ccccc2n1NCC1CC1`, the 50% inhibitory concentration (IC50) is 0.285 µM in experiment [1] and 0.145 µM in experiment [2]. The molecule further returned an EC50 in experiment [3] of 1.05 µM.
`O=c1c(C2=Nc3ccccc3S(=O)(=O)N2)c(O)c2ccccc2n1NC1CCCCC1`: the IC50 in experiment [1] amounted to 0.356 µM; in experiment [2], 0.06 µM. The same molecule gave an EC50 in experiment [3] of 1.27 µM.
For `Cc1ccc(CNn2c(=O)c(C3=Nc4ccccc4S(=O)(=O)N3)c(O)c3ccccc32)cc1`, the IC50 in experiment [1] and in experiment [2] was greater than 5 µM each time.
In experiment [2], `O=c1c(C2=NS(=O)(=O)c3ccccc3N2)c(O)c2cccnc2n1C1CCCCC1` yielded an IC50 of 50 µM.
Still for that read-out and setting: to `CC(C)COn1c(=O)c(C2=Nc3ccccc3S(=O)(=O)N2)c(O)c2cccnc21` belongs 20.5 µM.
Same read-out and setting: in the case of `O=c1c(C2=NS(=O)(=O)c3ccccc3N2)c(O)c2cccnc2n1OCc1ccccc1` it was 58 µM.
Consider `O=c1c(C2=Nc3ccccc3S(=O)(=O)N2)c(O)c2ccccc2n1NCc1cccnc1`, for which the IC50 in experiment [1] is greater than 5 µM; in experiment [2], 0.221 µM.
For `O=c1c(C2=NS(=O)(=O)c3ccccc3N2)c(O)c2ccccc2n1NCc1ccco1` the same measures were 3.26 µM and 0.305 µM.
Consider `O=c1c(C2=Nc3ccccc3S(=O)(=O)N2)c(O)c2ccccc2n1NCC1CCC1`, for which the values for the IC50 in experiment [1] and in experiment [2] were 0.278 µM and 0.108 µM, respectively. For the same molecule, the EC50 in experiment [3] is 0.103 µM.
In the case of `CCCCCNn1c(=O)c(C2=NS(=O)(=O)c3ccccc3N2)c(O)c2ccccc21`, the IC50 in experiment [1] amounted to 0.928 µM.
For `O=c1c(C2=Nc3ccccc3S(=O)(=O)N2)c(O)c2ccccc2n1NCc1ccccc1Br`, the IC50 was 6.72 µM in experiment [1] and 0.469 µM in experiment [2].
Consider `O=c1c(C2=NS(=O)(=O)c3ccccc3N2)c(O)c2ccccc2n1NC1CCOCC1`, for which the IC50 in experiment [1] was 4.63 µM; in experiment [2], 0.439 µM.
Regarding `CC(C)CCNn1c(=O)c(C2=Nc3ccccc3S(=O)(=O)N2)c(O)c2ccccc21`, the IC50 in experiment [1] is 0.629 µM; in experiment [2] it was 0.134 µM.
On to `CCCC(CCC)Nn1c(=O)c(C2=Nc3ccccc3S(=O)(=O)N2)c(O)c2ccccc21`, for which the IC50 in experiment [1] came to 2.24 µM; in experiment [2] it was 1.8 µM.
In the same order, the values of `O=c1c(C2=NS(=O)(=O)c3ccccc3N2)c(O)c2ccccc2n1NCc1cccc(Br)c1` are 1.04 µM and 0.075 µM.
On to `O=c1c(C2=NS(=O)(=O)c3ccccc3N2)c(O)c2cccnc2n1CC1CCCCC1`, for which the concentration for half-maximal inhibition (IC50) in experiment [2] came out at 0.093 µM. This lies in the double-digit nanomolar range.
On the same count and under the same terms, in the case of `CC(c1ccccc1)n1c(=O)c(C2=NS(=O)(=O)c3ccccc3N2)c(O)c2cccnc21` (configuration not stated) it was 4.63 µM.
`O=c1c(C2=NS(=O)(=O)c3ccccc3N2)c(O)c2ccccc2n1NCc1ccc(Cl)s1`: the figures for the IC50 in experiment [1] and in experiment [2] were 4.78 µM and 1.45 µM, respectively.
In experiment [2], `O=c1c(C2=NS(=O)(=O)c3ccccc3N2)c(O)c2cccnc2n1CCc1ccccc1` yielded an IC50 of 1.49 µM.
